Measured values published in ChEMBL document CHEMBL4130343, “Design, synthesis, and evaluation of benzofuran derivatives as novel anti-pancreatic carcinoma agents via interfering the hypoxia environment by targeting HIF-1α pathway” (Eur J Med Chem, 2017).
Values after ≈ are worked out from the molar mass of the structure shown. Active and inactive are the calls of the source. No cut-off for these calls is given here.

What was measured:
PANC-1 [1] = assay: Antiproliferative activity against human PANC1 cells after 48 hrs by MTT assay; type: functional, cell-based; conditions: PANC-1, 48 h
How it was run: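 Cells were seeded at 5×10^5 cells/mL overnight and exposed to graded compound concentrations for 48 h. MTT (5 mg/mL stock) was added for 4 h at 37 °C, and formazan was dissolved in DMSO. Absorbance was read at 570 nm. IC₅₀ was fitted from the curves; values are mean ± SD, n = 3.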

[2] = Intrinsic aqueous solubility of the compound; type: physicochemical; conditions: read-out: Intrinsic_solubility
How it was run: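 Intrinsic aqueous solubility and log D at pH 7.4 were measured on a pION Gemini Profiler.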

[3] = Effective permeability of the compound at pH 7.4 by PAMPA; type: ADME; conditions: read-out: Peff
How it was run: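 Effective permeability was measured by double-sink PAMPA on a pION PAMPA Explorer.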

[4] = Half life in rat at 10 mg/kg, po after 0.083 to 24 hrs by LC-MS/MS method; type: ADME, organism-based; conditions: in vivo
[5] = AUC (0 to t) in rat at 10 mg/kg, po after 0.083 to 24 hrs by LC-MS/MS method; type: ADME, organism-based; design: dose 10 mg/kg, time upper 24 hr, time lower 0.083 hr, route oral; conditions: in vivo
[6] = Oral bioavailability in rat at 10 mg/kg after 0.083 to 24 hrs by LC-MS/MS method; type: ADME, organism-based; conditions: in vivo
[7] = AUC (0 to t) in rat at 10 mg/kg, iv after 0.083 to 24 hrs by LC-MS/MS method; type: ADME, organism-based; design: time upper 24 hr, time lower 0.083 hr, dose 10 mg/kg, route intravenous; conditions: in vivo
[8] = Cmax in rat at 10 mg/kg, ip after 0.083 to 24 hrs by LC-MS/MS method; type: ADME, organism-based; design: dose 10 mg/kg, route intraperitoneal; conditions: in vivo
[9] = Half life in rat at 10 mg/kg, ip after 0.083 to 24 hrs by LC-MS/MS method; type: ADME, organism-based; conditions: in vivo
[10] = Plasma concentration in rat at 10 mg/kg, ip after 36 hrs by LC-MS/MS method; type: ADME, organism-based
How it was run: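 Rats, n = 6 per group, each given a single 10 mg/kg dose. Blood was collected into heparinized tubes and centrifuged at 4 °C and 8000 rpm for 5 min. Plasma was analysed by LC–MS/MS.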

PANC-1 [11] = assay: Induction of apoptosis in human PANC1 cells assessed as late apoptotic cells at 1 uM after 24 hrs by annexin V/propidium iodide staining-based flow cytometric method (reference value: 2.65%); type: functional
PANC-1 [12] = assay: Induction of apoptosis in human PANC1 cells assessed as dead cells at 1 uM after 24 hrs by annexin V/propidium iodide staining-based flow cytometric method (reference value: 0.60%); type: functional
PANC-1 [13] = assay: Induction of apoptosis in human PANC1 cells assessed as early apoptotic cells at 2 uM after 24 hrs by annexin V/propidium iodide staining-based flow cytometric method (reference value: 7.25%); type: functional
PANC-1 [14] = assay: Induction of apoptosis in human PANC1 cells assessed as dead cells at 2 uM after 24 hrs by annexin V/propidium iodide staining-based flow cytometric method (reference value: 0.60%); type: functional
PANC-1 [15] = assay: Anticlonogenic activity against human PANC1 cells after 2 weeks by crystal violet staining-based assay; type: functional, cell-based
How it was run: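 PANC-1 cells were seeded at 100 cells/well overnight, then exposed to graded compound concentrations for 14 days with medium changed every three days. Colonies were fixed in 10% ethanol for 10 min and stained with 0.5% crystal violet in 25% ethanol for 10 min. Plates were dried and scanned.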

PANC-1 [16] = assay: Induction of apoptosis in human PANC1 assessed as increase in cleaved caspase-9 levels at 0.1 to 1 uM after 24 hrs by Western blot method; type: functional, cell-based
How it was run: (§1)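 PANC-1 cells were treated with graded compound concentrations for 24 h, then lysed. Proteins were separated by SDS-PAGE and blotted to PVDF. Blots were probed for PARP, cleaved PARP, caspase-3, cleaved caspase-3, caspase-9 and cleaved caspase-9, with GAPDH as loading control, and read by infrared imaging. Bands were quantified by densitometry as ratios normalized to GAPDH.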

PANC-1 [17] = assay: Induction of apoptosis in human PANC1 assessed as decrease in caspase-3 levels at 0.1 to 1 uM after 24 hrs by Western blot method; type: functional, cell-based; how it was run: as §1
PANC-1 [18] = assay: Induction of apoptosis in human PANC1 assessed as decrease in caspase-9 levels at 0.1 to 1 uM after 24 hrs by Western blot method; type: functional, cell-based; how it was run: as §1
PANC-1 [19] = assay: Induction of apoptosis in human PANC1 assessed as decrease in PARP levels at 0.1 to 1 uM after 24 hrs by Western blot method; type: functional, cell-based; how it was run: as §1
PANC-1 [20] = assay: Antitumor activity against human PANC1 cells xenografted in nude mouse assessed as inhibition of tumor weight at 15 mg/kg, ip administered every 2 days for 21 days relative to vehicle-treated control; type: functional; conditions: PANC-1, ip
How it was run: (§2)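 Female nude mice received 1×10^7 PANC-1 cells subcutaneously in the right flank. After 4 weeks, mice bearing tumors averaging 100 mm³ were randomized into five groups. Dosing was 15, 30 or 60 mg/kg i.p. every two days for 21 days. Tumor volume = width² × length/2; tumors were weighed at sacrifice, and body weight was monitored.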

PANC-1 [21] = assay: Antitumor activity against human PANC1 cells xenografted in nude mouse assessed as inhibition of tumor weight at 30 mg/kg, ip administered every 2 days for 21 days relative to vehicle-treated control; type: functional; conditions: PANC-1, ip; how it was run: as §2
Mus musculus [22] = assay: Toxicity in nude mouse xenografted with human PANC1 cells assessed as effect on body weight at 15 to 60 mg/kg, ip administered every 2 days for 21 days measured during compound dosing; type: organism-based; conditions: in vivo
How it was run: (§3)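 Female nude mice were implanted s.c. in the right flank with 1×10^7 PANC-1 cells. After 4 weeks, mice with tumours averaging 100 mm³ were randomized into five groups. They were dosed i.p. at 15, 30 or 60 mg/kg every two days for 21 days and monitored for toxicity, tumour growth and body weight.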

Mus musculus [23] = assay: Toxicity in nude mouse xenografted with human PANC1 cells assessed as effect on quality of life at 15 to 60 mg/kg, ip administered every 2 days for 21 days measured during compound dosing; type: organism-based; conditions: in vivo; how it was run: as §3
[24] = molecular target: Hypoxia-inducible factor 1-alpha (Homo sapiens) (UniProt Q16665); assay: Inhibition of HIF-1alpha (unknown origin) expressed in HEK293 cells under hypoxia condition after 24 hrs by luciferase reporter gene assay; type: cell-based
Hypoxia-inducible factor 1-alpha (Homo sapiens), sequence (Q16665 whole entry, looked up): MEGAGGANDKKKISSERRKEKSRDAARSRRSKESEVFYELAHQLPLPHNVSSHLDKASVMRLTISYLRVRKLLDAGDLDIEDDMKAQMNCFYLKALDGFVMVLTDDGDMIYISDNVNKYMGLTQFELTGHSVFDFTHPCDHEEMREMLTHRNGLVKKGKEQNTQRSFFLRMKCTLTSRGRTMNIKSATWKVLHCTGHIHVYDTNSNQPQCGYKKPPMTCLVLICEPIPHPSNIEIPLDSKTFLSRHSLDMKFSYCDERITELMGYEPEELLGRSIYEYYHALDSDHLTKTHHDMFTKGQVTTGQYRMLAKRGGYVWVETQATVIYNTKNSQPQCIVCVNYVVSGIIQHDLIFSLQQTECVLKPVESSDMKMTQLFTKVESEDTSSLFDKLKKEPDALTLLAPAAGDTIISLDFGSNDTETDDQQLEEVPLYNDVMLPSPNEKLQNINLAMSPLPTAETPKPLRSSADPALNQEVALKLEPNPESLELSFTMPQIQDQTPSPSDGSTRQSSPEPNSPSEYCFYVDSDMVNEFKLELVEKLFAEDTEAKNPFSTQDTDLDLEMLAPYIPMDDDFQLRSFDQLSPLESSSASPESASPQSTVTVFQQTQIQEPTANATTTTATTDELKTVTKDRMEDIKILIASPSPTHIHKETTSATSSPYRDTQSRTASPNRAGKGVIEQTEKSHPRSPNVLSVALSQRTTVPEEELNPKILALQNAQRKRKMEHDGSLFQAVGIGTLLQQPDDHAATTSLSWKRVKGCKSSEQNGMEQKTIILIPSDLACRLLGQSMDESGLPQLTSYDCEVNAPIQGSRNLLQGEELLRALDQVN
How it was run: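 HEK293 cells were co-transfected with HRE-luciferase and pRL-SV40 plasmids for 6 h. Cells were then treated with compound under hypoxia (1% O₂, 94% N₂, 5% CO₂, 37 °C) for 24 h. Activity was read by dual-luciferase assay on a luminometer.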

Mus musculus [25] = assay: Downregulation of CD31 expression in human PANC1 cells xenografted in nude mouse at 15 to 60 mg/kg, ip administered every 2 days for 21 days by immunohistochemical method; type: functional, organism-based
How it was run: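 Tumors came from the PANC-1 nude-mouse xenografts dosed at 15, 30 or 60 mg/kg i.p. every two days for 21 days. Tumor sections were stained immunohistochemically with antibodies against CD31, HIF-1α and VEGF.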

HUVEC = assay: Antiangiogenic activity in HUVEC assessed as inhibition of tube formation under hypoxia condition at 0.625 to 2.5 uM after 6 hrs by inverted microscopic method; conditions: Homo sapiens

Cc1c(C(=O)NC2CCN(C)CC2)oc2ccc(N(Cc3ccc(Br)cc3)S(=O)(=O)c3ccc(Br)cc3)cc12 gave an IC50 (PANC-1 [1]) of 1070 nM, a solubility [2] of 30.2 µg/mL (≈ 44.7 µM) and a Papp [3] of 6.54 ×10⁻⁶ cm/s. The half-life [4] was 6.63 h, the AUC(0-t) [5] was 1080 ng·h/mL and the bioavailability [6] was 15%. The AUC(0-t) [7] was 7220 ng·h/mL, the Cmax [8] was 549 ng/mL and the half-life [9] was 7.09 h. For the same molecule, the concentration at 36 h [10] was over 10 ng/mL, the Activity (PANC-1 [11]) was 45.6% and the Activity (PANC-1 [12]) was 0.2%. The Activity (PANC-1 [13]) was 3.7%, the Activity (PANC-1 [14]) was 0.45% and the Activity (PANC-1 [15]) was “Dose-dependent effect”. The Activity (PANC-1 [16]) was “Active”, the Activity (PANC-1 [17]) was “Active” and the Activity (PANC-1 [18]) was “Active”. The Activity (PANC-1 [19]) was “Active”, the inhibition in vivo at 15 mg/kg (PANC-1 [20]) was 39% and the inhibition in vivo at 30 mg/kg (PANC-1 [21]) was 66.4%. For the same molecule, the Activity (Mus musculus [22]) was “Non-Toxic”, the Activity (Mus musculus [23]) was “Non-Toxic” and the inhibition [24] was “Dose-dependent effect”. The Activity (Mus musculus [25]) was “Active” and the inhibition (HUVEC) was “Active”.
